{
  "source": "ChEMBL document CHEMBL4359878",
  "about": "“Discovery of 4-piperazinyl-2-aminopyrimidine derivatives as dual inhibitors of JAK2 and FLT3” (Eur J Med Chem, 2019)",
  "key": {"HEL [1]": {"system": "HEL", "assay": "Induction of apoptosis in human HEL cells assessed as viable cells at 1 uM after 72 hrs by FITC-annexin V/propidium iodide-double staining based flow cytometry (reference value: 93.77%)", "assay_type": "functional", "settings": "read-out: Activity"}, "HEL [2]": {"system": "HEL", "assay": "Induction of cell cycle arrest in human HEL cells assessed as accumulation at G2 phase at 9 uM after 72 hrs by propidium iodide-staining based flow cytometry (reference value: 15.10%)", "assay_type": "functional", "outline": "(§1)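 Subconfluent HEL cells were treated for 72 h at 0.33, 1.0, 3.0 or 9.0 μM, with untreated cells as control. Cultures were pulsed with 10 μM BrdU for 30 min at 37 °C before harvest, then PBS-washed, fixed in 70% ethanol and denatured in 2 M HCl. After neutralization, cells were stained with fluorescein anti-BrdU antibody and propidium iodide. DNA content was measured by flow cytometry with 488 nm excitation.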"}, "HEL [3]": {"system": "HEL", "assay": "Induction of apoptosis in human HEL cells assessed as necrotic cells at 3 uM after 72 hrs by FITC-annexin V/propidium iodide-double staining based flow cytometry (reference value: 2.40%)", "assay_type": "functional"}, "[4]": {"target": "Receptor-type tyrosine-protein kinase FLT3 (Homo sapiens) (UniProt P36888)", "settings": "at 100 nM"}, "HEL [5]": {"system": "HEL", "assay": "Induction of apoptosis in human HEL cells assessed as late apoptotic cells at 3 uM after 72 hrs by FITC-annexin V/propidium iodide-double staining based flow cytometry (reference value: 1.63%)", "assay_type": "functional"}, "HEL [6]": {"system": "HEL", "assay": "Induction of cell cycle arrest in human HEL cells assessed as accumulation at S phase at 0.33 uM after 72 hrs by propidium iodide-staining based flow cytometry (reference value: 41.47%)", "assay_type": "functional", "outline": "as §1"}, "HEL [7]": {"system": "HEL", "assay": "Induction of apoptosis in human HEL cells assessed as early apoptotic cells at 9 uM after 72 hrs by FITC-annexin V/propidium iodide-double staining based flow cytometry (reference value: 2.23%)", "assay_type": "functional"}, "HEL [8]": {"system": "HEL", "assay": "Induction of cell cycle arrest in human HEL cells assessed as accumulation at S phase at 1 uM after 72 hrs by propidium iodide-staining based flow cytometry (reference value: 41.47%)", "assay_type": "functional", "outline": "as §1"}, "MV4-11": {"system": "MV4-11", "assay": "Antiproliferative activity against human MV4-11 cells assessed as growth inhibition after 72 hrs by CCK-8 assay", "assay_type": "functional", "settings": "MV4-11, 72 h", "outline": "(§2)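 CCK-8 viability readout. Cells were cultured in RPMI 1640 with 10% FBS and 1% penicillin/streptomycin and seeded at 3000 (HEL), 5000 (MV4-11) or 3000 (HL60) cells/well. Increasing compound concentrations were applied for 72 h, then CCK-8 was added for a further 3 h and absorbance read at 450 nm. Inhibition = (1−A_sample/A_control)×100, normalized to DMSO controls. Value is the mean of three independent measurements, obtained by curve fitting.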"}, "HL-60": {"system": "HL-60", "assay": "Antiproliferative activity against human HL60 cells assessed as growth inhibition after 72 hrs by CCK-8 assay", "assay_type": "functional", "settings": "HL-60, 72 h", "outline": "as §2"}, "HEL [9]": {"system": "HEL", "assay": "Induction of cell cycle arrest in human HEL cells assessed as accumulation at G1 phase at 0.33 uM after 72 hrs by propidium iodide-staining based flow cytometry (reference value: 43.12%)", "assay_type": "functional", "outline": "as §1"}, "HEL [10]": {"system": "HEL", "assay": "Induction of apoptosis in human HEL cells assessed as necrotic cells at 1 uM after 72 hrs by FITC-annexin V/propidium iodide-double staining based flow cytometry (reference value: 2.40%)", "assay_type": "functional"}, "HEL [11]": {"system": "HEL", "assay": "Induction of cell cycle arrest in human HEL cells assessed as accumulation at S phase at 3 uM after 72 hrs by propidium iodide-staining based flow cytometry (reference value: 41.47%)", "assay_type": "functional", "outline": "as §1"}, "[12]": {"target": "T1, Receptor-type tyrosine-protein kinase FLT3 (Homo sapiens, UniProt P36888)", "T1 sequence (P36888 whole entry)": "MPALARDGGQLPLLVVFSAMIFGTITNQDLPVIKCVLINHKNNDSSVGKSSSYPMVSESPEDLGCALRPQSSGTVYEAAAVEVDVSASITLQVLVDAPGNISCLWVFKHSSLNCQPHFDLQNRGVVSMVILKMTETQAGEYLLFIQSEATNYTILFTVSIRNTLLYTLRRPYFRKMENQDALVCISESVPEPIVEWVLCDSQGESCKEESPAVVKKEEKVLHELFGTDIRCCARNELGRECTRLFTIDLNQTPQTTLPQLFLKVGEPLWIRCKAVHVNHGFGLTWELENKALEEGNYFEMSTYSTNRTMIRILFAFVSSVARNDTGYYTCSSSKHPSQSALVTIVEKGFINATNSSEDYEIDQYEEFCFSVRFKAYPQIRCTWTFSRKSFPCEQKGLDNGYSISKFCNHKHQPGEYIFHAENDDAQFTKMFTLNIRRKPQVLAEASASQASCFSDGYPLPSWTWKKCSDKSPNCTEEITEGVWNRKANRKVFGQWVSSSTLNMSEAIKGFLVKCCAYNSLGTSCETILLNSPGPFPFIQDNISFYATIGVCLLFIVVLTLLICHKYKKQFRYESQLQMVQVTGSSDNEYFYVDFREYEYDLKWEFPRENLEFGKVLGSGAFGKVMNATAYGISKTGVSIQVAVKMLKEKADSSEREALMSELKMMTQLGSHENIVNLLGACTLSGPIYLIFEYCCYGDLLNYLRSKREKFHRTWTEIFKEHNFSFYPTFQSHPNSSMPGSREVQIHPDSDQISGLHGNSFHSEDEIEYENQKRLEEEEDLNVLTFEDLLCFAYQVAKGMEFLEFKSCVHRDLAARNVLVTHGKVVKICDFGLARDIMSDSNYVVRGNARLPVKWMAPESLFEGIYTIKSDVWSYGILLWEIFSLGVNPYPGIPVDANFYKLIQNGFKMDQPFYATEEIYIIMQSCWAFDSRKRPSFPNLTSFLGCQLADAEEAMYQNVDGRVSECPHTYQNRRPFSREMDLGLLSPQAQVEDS", "assay": "Inhibition of N-terminal GST-tagged human FLT3 cytoplasmic domain (564 to 993 residues) expressed in baculovirus expression system musing FAM-labeled peptide as substrate preincubated for 10 mins followed by substrate addition measured after 1 hr in presence of ATP by mobility shift assay", "outline": "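Caliper mobility-shift assay with recombinant kinase in 50 mM HEPES pH 7.5, 0.0015% Brij-35. Compound was diluted from DMSO and preincubated with enzyme for 10 min at room temperature. FAM-labeled peptide plus ATP was then added and the reaction run for 1 h at 28 °C. It was stopped with an EDTA (50 mM) buffer. Conversion gave percent inhibition relative to max/min controls, and IC50 came from a four-parameter Hill fit. Duplicate wells were used.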"}, "HEL [13]": {"system": "HEL", "assay": "Induction of cell cycle arrest in human HEL cells assessed as accumulation at G2 phase at 3 uM after 72 hrs by propidium iodide-staining based flow cytometry (reference value: 15.10%)", "assay_type": "functional", "outline": "as §1"}, "HEL [14]": {"system": "HEL", "assay": "Induction of apoptosis in human HEL cells assessed as viable cells at 9 uM after 72 hrs by FITC-annexin V/propidium iodide-double staining based flow cytometry (reference value: 93.77%)", "assay_type": "functional", "settings": "read-out: Activity"}, "HEL [15]": {"system": "HEL", "assay": "Induction of apoptosis in human HEL cells assessed as late apoptotic cells at 9 uM after 72 hrs by FITC-annexin V/propidium iodide-double staining based flow cytometry (reference value: 1.63%)", "assay_type": "functional"}, "HEL [16]": {"system": "HEL", "assay": "Induction of apoptosis in human HEL cells assessed as viable cells at 3 uM after 72 hrs by FITC-annexin V/propidium iodide-double staining based flow cytometry (reference value: 93.77%)", "assay_type": "functional", "settings": "read-out: Activity"}},
  "data": [
    {"smiles": "CC(=O)c1ccc(NC(=O)N2CCN(c3ccnc(Nc4ccc(N5CCOCC5)cc4)n3)CC2)cc1", "values": [
      {"measurement": "viability at 1 µM", "setting": "HEL [1]", "result": 47.9, "unit": "%"},
      {"measurement": "Activity", "setting": "HEL [2]", "result": 2.07, "unit": "%"},
      {"measurement": "Activity", "setting": "HEL [3]", "result": 7, "unit": "%"},
      {"measurement": "inhibition", "setting": "[4]", "result": 80.7, "unit": "%"},
      {"measurement": "Activity", "setting": "HEL [5]", "result": 33.6, "unit": "%"},
      {"measurement": "Activity", "setting": "HEL [6]", "result": 38.62, "unit": "%"},
      {"measurement": "Activity", "setting": "HEL [7]", "result": 35.53, "unit": "%"},
      {"measurement": "Activity", "setting": "HEL [8]", "result": 31.59, "unit": "%"},
      {"measurement": "GI50", "setting": "MV4-11", "result": 11, "unit": "µM"},
      {"measurement": "GI50", "setting": "HL-60", "result": 16.5, "unit": "µM"},
      {"measurement": "Activity", "setting": "HEL [9]", "result": 54.07, "unit": "%"},
      {"measurement": "Activity", "setting": "HEL [10]", "result": 12.73, "unit": "%"},
      {"measurement": "Activity", "setting": "HEL [11]", "result": 22.24, "unit": "%"},
      {"measurement": "IC50", "setting": "[12]", "result": 0.03, "unit": "µM"},
      {"measurement": "Activity", "setting": "HEL [13]", "result": 5.91, "unit": "%"},
      {"measurement": "viability at 9 µM", "setting": "HEL [14]", "result": 24.3, "unit": "%"},
      {"measurement": "Activity", "setting": "HEL [15]", "result": 30.4, "unit": "%"},
      {"measurement": "viability at 3 µM", "setting": "HEL [16]", "result": 22.6, "unit": "%"}
    ]}
  ]
}
